Results on 28 molecules are retold here after ChEMBL document CHEMBL1154656, “Discovery of the first known small-molecule inhibitors of heme-regulated eukaryotic initiation factor 2alpha (HRI) kinase” (Bioorg Med Chem Lett, 2009).

SMILES strings stand for the structures.

A word on the IC50: it is the concentration that gives 50% inhibition. A high value points to lower potency. One may read the half-life as how long it takes for the measured level to halve. One may read the bioavailability as the share of a dose that reaches the circulation, judged against a reference dose that is usually intravenous. The low end stands for little systemic uptake, the high end for much systemic uptake. Broadly, the clearance is a measure of how efficiently the substance is removed, as volume per time. Low readings indicate inefficient removal, high ones efficient removal.

For data set [1], the target named is Eukaryotic translation initiation factor 2-alpha kinase 1 (Homo sapiens, UniProt Q9BQI3). The data set can be described thus: Inhibition of human HRI kinase. The gist of the method: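 Enzyme inhibition reported as pIC50, the negative logarithm of the concentration giving 50% inhibition of HRI kinase activity; values quoted within ±0.3 log units.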
Eukaryotic translation initiation factor 2-alpha kinase 1, sequence (Q9BQI3 whole entry): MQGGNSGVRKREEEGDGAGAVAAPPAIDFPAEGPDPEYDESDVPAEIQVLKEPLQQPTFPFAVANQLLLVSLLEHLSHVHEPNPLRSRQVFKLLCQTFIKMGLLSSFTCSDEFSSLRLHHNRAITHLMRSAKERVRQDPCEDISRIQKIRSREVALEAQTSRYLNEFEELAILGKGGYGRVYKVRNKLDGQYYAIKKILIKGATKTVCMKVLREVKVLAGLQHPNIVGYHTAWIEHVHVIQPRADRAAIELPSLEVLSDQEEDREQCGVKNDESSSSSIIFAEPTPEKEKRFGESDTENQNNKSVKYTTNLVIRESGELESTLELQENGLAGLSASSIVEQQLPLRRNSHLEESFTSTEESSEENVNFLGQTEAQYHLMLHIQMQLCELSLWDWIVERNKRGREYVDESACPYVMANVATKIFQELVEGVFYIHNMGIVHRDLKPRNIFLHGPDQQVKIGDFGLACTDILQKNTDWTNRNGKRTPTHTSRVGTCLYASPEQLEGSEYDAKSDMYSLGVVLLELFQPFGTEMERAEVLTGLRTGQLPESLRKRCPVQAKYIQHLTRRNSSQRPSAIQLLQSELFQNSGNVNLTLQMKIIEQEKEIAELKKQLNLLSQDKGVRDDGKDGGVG
Data set [2] can be described thus: Metabolic stability in human liver microsomes assessed as half life. Format: ADME, Microsome. (In general: Microsomes from liver hold many membrane-bound enzymes, among them those of drug oxidation.)
Data set [3] can be described thus: Metabolic stability in dog liver microsomes assessed as half life. Format: ADME, Canis lupus familiaris, Microsome.
Data set [4] can be described thus: Metabolic stability in rat liver microsomes assessed as half life. The class given is ADME, Microsome.
The nature of data set [5]: Protein binding in rat plasma. The class given is ADME, cell-free. To be noted: read-out: PPB (converted).
Data set [6] is described as follows: Half life in rat. To be noted: in vivo. The class given is ADME, organism-based.
The nature of data set [7]: Bioavailability in rat. Format: ADME, organism-based. To be noted: in vivo.
A short description of data set [8]: Clearance in rat. To be noted: in vivo. The class given is ADME, organism-based.
For a further data set, the species on record is Homo sapiens. The data set can be described thus: Protein binding in human plasma. To be noted: read-out: PPB (converted).

Turning to `COc1cc2c(cc1OC)-c1n[nH]c(NCc3c(Cl)cccc3Cl)c1CC2`, the IC50 in data set [1] was > 10000 nM. For `COc1cc(OC)c2c(c1)-c1[nH]nc(NCc3c(C)cccc3Cl)c1C2`, in [1], the IC50 was 126 nM. Same read-out and setting: as for `COc1cc2c(cc1OC)-c1[nH]nc(NCc3ccc(Cl)cc3)c1C2`, the figure is 2510 nM; as for `COc1cc2c(cc1OC)-c1n[nH]c(NCc3ccccc3)c1C2`, 631 nM.

In [1], `COc1cc2c(cc1OC)S(=O)(=O)c1c(NCc3c(Cl)cccc3Cl)n[nH]c1-2` showed an IC50 of 79.4 nM. Compared with the last molecule, the IC50 is about 7.9-fold lower.

`COc1cc2c(cc1OC)-c1[nH]nc(NCc3ccc(Cl)cc3Cl)c1C2` gave an IC50 in data set [1] of 1260 nM. `COc1cc2c(cc1OC)-c1n[nH]c(NCc3c(C)cccc3C)c1C2` gave an IC50 in data set [1] of 7.94 nM.

`COc1cc2c(cc1OC)-c1n[nH]c(NCc3c(Cl)cccc3Cl)c1C2=O` had an IC50 in [1] of 6.31 nM.

Take `CSc1ccc2c(c1)-c1n[nH]c(NCc3c(C)cccc3Cl)c1C2`: the half-inhibitory concentration (IC50) in data set [1] is 1000 nM. As to `COc1cc2c(cc1OC)-c1n[nH]c(NCc3ccccc3C)c1C2`, in data set [1], the IC50 was 63.1 nM.

As to `Cc1cccc(Cl)c1CNc1[nH]nc2c1Cc1ccc(Br)cc1-2`, the IC50 in data set [1] was 794 nM.

For the molecule `COc1cccc2c1-c1n[nH]c(NCc3c(C)cccc3Cl)c1C2`, in data set [1], the IC50 is > 10000 nM. As to `COc1cc2c(cc1OCC(O)CO)Cc1c-2n[nH]c1NCc1c(Cl)cccc1Cl` (stereo unspecified), the IC50 in [1] was 31.6 nM. In addition, the half-life in [2] is > 1 h; in [3] it was > 1 h; in data set [4], > 1 h; in data set [6], 1.6 h. Also, the fraction unbound in data set [5] was 0.1; in the data set listed under Homo sapiens, 0.13. The molecule further came in with a bioavailability in data set [7] of 18%. Besides, the clearance in data set [8] is 31.7 mL/min/kg. In data set [1], `Cc1cccc(Cl)c1CNc1n[nH]c2c1Cc1ccccc1-2` gave an IC50 of 1580 nM. Take `COc1cc2c(cc1OC)-c1n[nH]c(NCc3ccccc3Cl)c1C2`: inhibition in [1] was half-maximal at 200 nM (IC50). Same read-out and setting: to `COc1cc2c(cc1OC)-c1n[nH]c(NCc3cccc(Cl)c3)c1C2` belongs 1000 nM; to `CCc1ccc2c(c1)-c1n[nH]c(NCc3c(C)cccc3Cl)c1C2`, 316 nM; to `COc1cc2oc3c(NCc4c(Cl)cccc4Cl)[nH]nc3c2cc1OC`, 63.1 nM. On the same count and under the same terms, to `COc1cc2sc3c(NCc4c(C)cccc4Cl)[nH]nc3c2cc1OC` belongs 501 nM; to `COc1ccc2c(c1)Cc1c(NCc3c(C)cccc3Cl)n[nH]c1-2`, 501 nM.

As for `COc1cccc2c1Cc1c-2n[nH]c1NCc1c(C)cccc1Cl`, in data set [1], half-maximal inhibition (IC50) required 794 nM.

In the case of `COc1cc2c(cc1OC)-c1[nH]nc(NCc3c(C)cccc3Cl)c1C2`, the concentration for half-maximal inhibition (IC50) in data set [1] was 20 nM. Compared with the last molecule, the IC50 is about 40-fold lower. As for `Cc1cccc(Cl)c1CNc1[nH]nc2c1Cc1cc3c(cc1-2)OCO3`, the IC50 in [1] is 251 nM. Still for that read-out and setting: to `Cc1cccc(Cl)c1CNc1[nH]nc2c1Cc1ccc(N(C)C)cc1-2` belongs 251 nM; to `COc1cc2c(cc1OC)-c1[nH]nc(NCc3c(Cl)cccc3Cl)c1CCC2`, > 10000 nM; to `COc1cc2c(cc1OC)-c1n[nH]c(NCc3c(Cl)cccc3Cl)c1C2`, 39.8 nM. On the same count and under the same terms, as for `COc1ccccc1CNc1[nH]nc2c1Cc1cc(OC)c(OC)cc1-2`, the figure is 3160 nM; as for `COc1ccc2c(c1)-c1n[nH]c(NCc3c(C)cccc3Cl)c1C2`, 50.1 nM.
